Each structure is given as a SMILES string. Active and inactive are the calls of the source. The calls are words filed in the database; no cut-off is given here.

The test system of test [1] is Mus musculus. In words: Antiinflammatory activity in MOG (35 to 55 residues)/pertussis toxin-induced experimental autoimmune encephalomyelitis C57BL/6J mouse model assessed as improvement in late stage disease severity at 10 mg/kg, ip dosed once daily for 20 days starting from day 10 to 16 post immunization and measured at day 10 to 19 post treatment. The test is classed as functional, organism-based. The settings on record: time 10-19 day. An outline of the steps:
(§1)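 Active EAE in mice: 200 µg MOG35-55 in CFA (4 mg/ml M. tuberculosis) s.c. at hips and tail root, plus pertussis toxin 300 ng i.p. after immunization and 48 h later. Daily i.p. dosing (DMSO vehicle) for 20 days from each mouse's onset (day 10–16); onset = day 1. Daily clinical score; multiple t-tests with Holm-Sidak.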

Test [2] deals with Cannabinoid receptor 1 (Rattus norvegicus) (UniProt P20272). In words: Agonist activity at CB1R in Sprague-Dawley rat hippocampal synaptosomes assessed as inhibition of 4-AP evoked glutamate release at 10 uM preincubated for 8 mins followed by 4-AP addition in presence of 1 to 3 uM CB1R antagonist, SR141716A by HPLC analysis. The settings on record: Hippocampus. The test is classed as subcellular. Put shortly: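 Rat (male Sprague Dawley, 200-250 g) hippocampal synaptosomes from Percoll gradient, superfused at 37 °C (0.5 ml/min); 4-AP 600 μM for 2 min. Compounds and antagonists (SR141716A, SR144528, 1 μM) added 8 min before 4-AP and kept during it; basal effects tested by 2-min exposure alone. Endogenous glutamate by HPLC as pmol/mg protein; overflow = stimulated minus basal in control chambers; n = 3–9, triplicate.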
Chain of Cannabinoid receptor 1 (Rattus norvegicus) (P20272 whole entry, the tested form may be a part): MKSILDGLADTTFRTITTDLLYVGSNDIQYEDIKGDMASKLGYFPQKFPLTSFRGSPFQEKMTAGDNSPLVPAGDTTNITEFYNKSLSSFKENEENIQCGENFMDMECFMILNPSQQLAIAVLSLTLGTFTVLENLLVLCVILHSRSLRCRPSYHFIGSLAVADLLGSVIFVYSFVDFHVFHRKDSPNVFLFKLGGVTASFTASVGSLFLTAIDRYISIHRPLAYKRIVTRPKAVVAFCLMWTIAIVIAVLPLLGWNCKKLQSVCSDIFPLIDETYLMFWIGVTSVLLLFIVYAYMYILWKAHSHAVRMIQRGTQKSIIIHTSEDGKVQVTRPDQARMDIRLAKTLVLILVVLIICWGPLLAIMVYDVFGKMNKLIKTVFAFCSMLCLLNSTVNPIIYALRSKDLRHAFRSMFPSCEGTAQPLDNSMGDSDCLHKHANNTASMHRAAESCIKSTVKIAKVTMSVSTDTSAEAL

Test [3] deals with Mus musculus. In words: Antiinflammatory activity in MOG (35 to 55 residues)/pertussis toxin-induced experimental autoimmune encephalomyelitis C57BL/6J mouse model assessed as reduction in clinical scores at 10 mg/kg, ip dosed once daily for 20 days starting from day 10 to 16 post immunization and measured from 10 to 19 days post treatment. The test is classed as functional. The settings on record: time 10-19 day. Put shortly:
as §1

The subject of test [4] is Mus musculus. The test is described as follows: Antinociceptive activity in CD-1 albino mouse model of oxaliplatin-induced neuropathic pain assessed as decrease in pain-related behaviour at 10 mg/kg, po pretreated with CB2R antagonist, SR144528 for 15 mins before compound addition treated on day 15 post oxaliplatin treatment and measured after 15 to 75 mins post dose by cold plate test. The test is classed as functional, organism-based. The settings on record: time 15-75 min. Put shortly: (§2)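 Male CD-1 mice (22-25 g) given oxaliplatin 2.4 mg/kg i.p. in 5% glucose on days 1-2, 5-9, 12-14; tested day 15. Compound in 1% carboxymethylcellulose orally at 5, 10, 20, 50 mg/kg. Cold plate licking latency at 15, 30, 45, 60, 75 min post dose. Selective CB1R and CB2R antagonists co-tested. 16 mice per treatment across 2 sessions; one-way ANOVA with Bonferroni.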

The subject of test [5] is Mus musculus. In words: Antiinflammatory activity in MOG (35 to 55 residues)/pertussis toxin-induced experimental autoimmune encephalomyelitis C57BL/6J mouse model assessed as reduction in clinical scores at 10 mg/kg, ip dosed once daily for 20 days starting from day 10 to 16 post immunization and measured from 2 to 4 days post treatment. The test is classed as functional. The settings on record: time 2-4 day. An outline of the steps:
as §1

Test [6] has as its system Mus musculus. In words: Antinociceptive activity in CD-1 albino mouse model of oxaliplatin-induced neuropathic pain assessed as decrease in pain-related behaviour by measuring efficacy onset and time duration at 5 to 50 mg/kg, po treated on day 15 post oxaliplatin treatment and measured after 15 to 75 mins post dose by cold plate test. The test is classed as functional. The settings on record: dose 5-50 mg/kg; time 15-75 min. An outline of the steps:
as §2

In test [7] the target is T1, Cannabinoid receptor 2 (Homo sapiens, UniProt P34972). The test is described as follows: Agonist activity at human CB2R expressed in CHO cell membranes after 90 mins by [35S]GTPgammaS assay. The test is classed as functional, Membrane. An outline of the steps: (§3)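 In-house CHO membranes expressing hCB1 or hCB2 (10 µg) in 50 mM Tris-HCl, 3 mM MgCl2, 0.2 mM EDTA, 100 mM NaCl, 0.5% fatty-acid-free BSA, pH 7.4, with 10 μM GDP and 0.1 nM [35S]GTPγS. Incubated 90 min at 30 °C; antagonist pre-incubated 30 min. Nonspecific binding with 10 μM GTPγS; bound label by filtration and counting; ≥3 experiments in triplicate.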
T1 sequence (P34972 whole entry): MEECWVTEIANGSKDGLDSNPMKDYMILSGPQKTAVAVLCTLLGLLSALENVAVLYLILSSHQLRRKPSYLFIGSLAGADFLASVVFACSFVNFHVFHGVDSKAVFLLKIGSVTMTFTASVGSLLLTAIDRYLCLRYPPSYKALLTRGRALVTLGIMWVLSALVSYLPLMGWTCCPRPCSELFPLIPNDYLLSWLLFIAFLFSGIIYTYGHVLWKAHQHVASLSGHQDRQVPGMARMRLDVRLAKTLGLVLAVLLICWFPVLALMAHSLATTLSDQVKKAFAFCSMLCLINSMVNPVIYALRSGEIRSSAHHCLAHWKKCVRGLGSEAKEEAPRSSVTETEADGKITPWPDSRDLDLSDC
For orientation: Binding of GTPγS marks nucleotide exchange on a G protein.

Test [8] has as its target Cannabinoid receptor 1 (Homo sapiens, UniProt P21554). In words: Agonist activity at human CB1R expressed in CHO cell membranes after 90 mins by [35S]GTPgammaS assay. The test is classed as functional, Membrane. Put shortly: as §3
Test [9] deals with Mus musculus. In words: Antiinflammatory activity in MOG (35 to 55 residues)/pertussis toxin-induced experimental autoimmune encephalomyelitis C57BL/6J mouse model assessed as improvement in early stage disease severity at 10 mg/kg, ip dosed once daily for 20 days starting from day 10 to 16 post immunization and measured at day 2 to 4 post treatment. Conditions: time 2-4 day. The test is classed as functional, organism-based. Put shortly: as §1

Test [10] has as its target T1, Cannabinoid receptor 2. In words: Competitive antagonist activity at human CB2R expressed in CHO cell membranes assessed as rightward shift of N-cycloheptyl-1,2-dihydro-5-bromo-1-(4-fluoro benzyl)-6-methyl-2-oxo-pyridine-3-carboxamide-induced GTPgammaS binding by measuring fold change in N-cycloheptyl-1,2-dihydro-5-bromo-1-(4-fluoro benzyl)-6-methyl-2-oxo-pyridine-3-carboxamide EC50 at 1000 nM preincubated with compound for 30 mins followed by GTPgammaS addition and measured after 90 mins by [35S]GTPgammaS assay. The test is classed as functional. The settings on record: Membrane, time 120.0 min. An outline of the steps: (§4)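 hCB2 CHO membranes in GTPγS buffer (10 μM GDP, 0.1 nM [35S]GTPγS, pH 7.4) pre-incubated 30 min with antagonist at 300 nM or 1 µM, then agonist or inverse agonist concentration series, 90 min at 30 °C. EC50 and Emax reported with 95% CI; Schild analysis; controls CP55,940 100 nM and AM630 1 μM; ≥3 experiments in triplicate.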

Test [11] deals with T1, Cannabinoid receptor 2. The test is described as follows: Competitive antagonist activity at human CB2R expressed in CHO cell membranes assessed as rightward shift of N-cycloheptyl-1,2-dihydro-5-bromo-1-(4-fluoro benzyl)-6-methyl-2-oxo-pyridine-3-carboxamide-induced GTPgammaS binding by measuring fold change in N-cycloheptyl-1,2-dihydro-5-bromo-1-(4-fluoro benzyl)-6-methyl-2-oxo-pyridine-3-carboxamide EC50 at 100 nM preincubated with compound for 30 mins followed by GTPgammaS addition and measured after 90 mins by [35S]GTPgammaS assay. The settings on record: Membrane, time 120.0 min. The test is classed as functional.

Test [12] addresses T1, Cannabinoid receptor 2. In words: Competitive antagonist activity at human CB2R expressed in CHO cell membranes assessed as rightward shift of N-cycloheptyl-1,2-dihydro-5-bromo-1-(4-fluoro benzyl)-6-methyl-2-oxo-pyridine-3-carboxamide-induced GTPgammaS binding by measuring fold change in N-cycloheptyl-1,2-dihydro-5-bromo-1-(4-fluoro benzyl)-6-methyl-2-oxo-pyridine-3-carboxamide EC50 at 300 nM preincubated with compound for 30 mins followed by GTPgammaS addition and measured after 90 mins by [35S]GTPgammaS assay. The test is classed as functional. The settings on record: Membrane, time 120.0 min. An outline of the steps: as §4

Test [13] deals with T1, Cannabinoid receptor 2. In words: Competitive antagonist activity at human CB2R expressed in CHO cell membranes assessed as N-cycloheptyl-1,2-dihydro-5-bromo-1-(4-fluoro benzyl)-6-methyl-2-oxo-pyridine-3-carboxamide Emax at 100 nM preincubated with compound for 30 mins followed by GTPgammaS addition and measured after 90 mins by [35S]GTPgammaS assay (reference value: 210%). The test is classed as functional. Conditions: Membrane, filed as antagonist, time 120.0 min.

For test [14], the target named is T1, Cannabinoid receptor 2. The test is described as follows: Competitive antagonist activity at human CB2R expressed in CHO cell membranes assessed as N-cycloheptyl-1,2-dihydro-5-bromo-1-(4-fluoro benzyl)-6-methyl-2-oxo-pyridine-3-carboxamide Emax at 1000 nM preincubated with compound for 30 mins followed by GTPgammaS addition and measured after 90 mins by [35S]GTPgammaS assay (reference value: 210%). The settings on record: Membrane, filed as antagonist, time 120.0 min. The test is classed as functional. An outline of the steps: as §4

Chain of Cannabinoid receptor 1 (P21554 whole entry, the tested form may be a part): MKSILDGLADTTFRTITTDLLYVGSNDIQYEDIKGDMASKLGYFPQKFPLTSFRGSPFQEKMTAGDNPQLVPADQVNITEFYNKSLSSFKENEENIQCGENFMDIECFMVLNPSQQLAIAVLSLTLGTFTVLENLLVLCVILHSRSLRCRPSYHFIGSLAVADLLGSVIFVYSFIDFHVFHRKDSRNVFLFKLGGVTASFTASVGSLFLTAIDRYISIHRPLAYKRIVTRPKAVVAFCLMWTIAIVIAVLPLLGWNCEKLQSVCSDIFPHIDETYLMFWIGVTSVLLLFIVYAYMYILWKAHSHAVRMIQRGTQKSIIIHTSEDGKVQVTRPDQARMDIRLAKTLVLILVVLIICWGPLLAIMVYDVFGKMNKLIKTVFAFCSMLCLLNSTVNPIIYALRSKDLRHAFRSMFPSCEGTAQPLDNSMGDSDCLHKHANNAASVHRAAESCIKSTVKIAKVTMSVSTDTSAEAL

The term inhibition in vivo denotes the change of the read-out against control, counted positive when it falls. Broadly, the EC50 is the concentration needed to bring the measured effect to its halfway point. A lower EC50 goes with a more potent agent. On to `Cc1c(Br)cc(C(=O)NC2CCCCCC2)c(=O)n1Cc1ccc(F)cc1`, for which the outcome in test [1] and in test [9] was Active. For the same compound, the outcome in [2] and in test [4] was inactive. The inhibition in vivo at 10 mg/kg was 50% in test [3] and 30% in test [5]. For the same compound, the Time in test [6] was determined as 15 min. The EC50 in test [7] is 11.6 nM; in [8] it was 56.1 nM.

By Emax is commonly meant the greatest response seen or fitted, relative to the assay's reference. On to `COc1ccc(-c2cc(C(=O)NC3CCCCCC3)c(=O)n(Cc3ccc(F)cc3)c2C)cc1`, for which the fold change (FC) came to 70 in test [10], 8 in [11] and 19 in test [12]. In addition, the Emax in test [13] was 219%; in [14], 208%.
